This is an account of results in ChEMBL document CHEMBL1833822, “Efficient synthesis of apricoxib, CS-706, a selective cyclooxygenase-2 inhibitor, and evaluation of inhibition of prostaglandin E2 production in inflammatory breast cancer cells” (2011).

Common to all, as to assay type: functional
In assay [1] the test system is SUM149PT. As to the kind of experiment: Inhibition of sodium arachidonate-induced PGE2 production in human SUM149 cells assessed as PGE2 level per 1000 cells at 0.1 uM preincubated for 2 hrs before sodium arachidonate challenge measured after 2 hrs by competitive EIA (reference value: 3.15 +/- 0.19 pg/mL). In a few lines:
(§1)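 Cells seeded in triplicate, grown at 37°C, 5% CO2 to 80% confluence, washed with PBS, then given fresh medium with inhibitor (0.1, 1, 10 μM) or DMSO vehicle. After 2 h preincubation at 37°C, sodium arachidonate was added to 10 μM final for 2 h more. Supernatant PGE2 was measured by competitive EIA and normalized to trypsinized cell count (pg/mL/1000 cells). Three runs, mean ± SD.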

In assay [2] the test system is SUM149PT. The assay can be described thus: Inhibition of sodium arachidonate-induced PGE2 production in human SUM149 cells assessed as PGE2 level per 1000 cells at 1 uM preincubated for 2 hrs before sodium arachidonate challenge measured after 2 hrs by competitive EIA (reference value: 3.15 +/- 0.19 pg/mL). In a few lines: as §1
The test system of assay [3] is SUM149PT. The assay can be described thus: Inhibition of sodium arachidonate-induced PGE2 production in human SUM149 cells assessed as PGE2 level per 1000 cells at 10 uM preincubated for 2 hrs before sodium arachidonate challenge measured after 2 hrs by competitive EIA (reference value: 3.15 +/- 0.19 pg/mL). In a few lines: as §1
Assay [4] can be described thus: Inhibition of sodium arachidonate-induced PGE2 production in human SUM190 cells assessed as PGE2 level per 1000 cells at 0.1 uM preincubated for 2 hrs before sodium arachidonate challenge measured after 2 hrs by competitive EIA (reference value: 6.43 +/- 1.87 pg/mL). In a few lines:
as §1

A short description of assay [5]: Inhibition of sodium arachidonate-induced PGE2 production in human SUM190 cells assessed as PGE2 level per 1000 cells at 1 uM preincubated for 2 hrs before sodium arachidonate challenge measured after 2 hrs by competitive EIA (reference value: 6.43 +/- 1.87 pg/mL). In a few lines: as §1
A short description of assay [6]: Inhibition of sodium arachidonate-induced PGE2 production in human SUM190 cells assessed as PGE2 level per 1000 cells at 10 uM preincubated for 2 hrs before sodium arachidonate challenge measured after 2 hrs by competitive EIA (reference value: 6.43 +/- 1.87 pg/mL). In a few lines:
as §1

Assay [7] deals with SUM149PT. The assay can be described thus: Inhibition of sodium arachidonate-induced PGE2 production in human SUM149 cells at 100 nM preincubated for 2 hrs before sodium arachidonate challenge measured after 2 hrs by competitive EIA. In a few lines: as §1
For assay [8], the system named is SUM149PT. The assay can be described thus: Inhibition of sodium arachidonate-induced PGE2 production in human SUM149 cells at 1 uM preincubated for 2 hrs before sodium arachidonate challenge measured after 2 hrs by competitive EIA. In a few lines:
as §1

For assay [9], the system named is SUM149PT. As to the kind of experiment: Inhibition of sodium arachidonate-induced PGE2 production in human SUM149 cells at 10 uM preincubated for 2 hrs before sodium arachidonate challenge measured after 2 hrs by competitive EIA. In a few lines:
as §1

Molecules are shown by their SMILES.

Consider `CCOc1ccc(-c2cc(C)cn2-c2ccc(S(N)(=O)=O)cc2)cc1` [APRICOXIB], for which the Activity in the assay with SUM149PT [1] was determined as 0.97 pg/mL; in the assay with SUM149PT [2], 0.28 pg/mL; with SUM149PT [3], 0.11 pg/mL; in assay [4], 2.1 pg/mL; in assay [5], 0.5 pg/mL; in assay [6] it was 0.22 pg/mL. The inhibition at 0.1 µM in the assay on SUM149PT [7] is 70%. In the assay with SUM149PT [8], the inhibition at 1 µM turned out to be 91%. The molecule also showed an inhibition at 10 µM in the assay on SUM149PT [9] of 97%.
With `Cc1ccc(-c2cc(C(F)(F)F)nn2-c2ccc(S(N)(=O)=O)cc2)cc1` [CELECOXIB], the Activity worked out at 1.19 pg/mL with SUM149PT [1]; 0.43 pg/mL in the assay on SUM149PT [2]; 0.13 pg/mL with SUM149PT [3]; 2.87 pg/mL in assay [4]; 0.81 pg/mL in [5]; 0.18 pg/mL in [6].
